# ChEMBL document CHEMBL1926569, “Novel (E)-1-(4-methyl-2-(alkylamino)thiazol-5-yl)-3-arylprop-2-en-1-ones as potent antimicrobial agents” (2011)
# Tests used:
# Penicillium ochrochloron [1] = test: Ratio of ketoconazole to compound for Penicillium ochrochloron ATCC 9112; format: functional
# Enterococcus faecalis [2] = test: Antibacterial activity against Enterococcus faecalis isolated from human incubated for 24 hrs followed by serial sub-cultivation for 24 hrs by microdilution; format: functional
# Summary of the method: (§1)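 MBC: after the 24 h LB broth microdilution (1.0 × 10⁴ CFU per well, 160 rpm), wells were serially sub-cultured into fresh broth plates and incubated a further 24 h. MBC is the lowest concentration with no visible growth, taken as 99.5% killing of the original inoculum. Duplicate, repeated three times.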
# Candida albicans [3] = test: Ratio of bifonazole to compound for Candida albicans isolated from human; format: functional
# Escherichia coli [4] = test: Antibacterial activity against Escherichia coli ATCC 35210 after 24 hrs by microdilution method; format: functional; conditions: ATCC 35210, 24 h
# Summary of the method: (§2)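 Broth microdilution in 96-well plates. Bacterial suspensions were adjusted in sterile saline to 1.0 × 10⁵ CFU/ml, prepared daily and kept at 4 °C. Compound was added to LB broth with 1.0 × 10⁴ CFU per well and shaken at 160 rpm for 24 h at […] (so in the source). MIC is the lowest concentration with no visible growth under a binocular microscope. OD655 was also read. Duplicate, repeated three times.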
# Talaromyces funiculosus [5] = test: Antifungal activity against Penicillium funiculosum ATCC 36839 incubated for 72 hrs followed by serial sub-cultivation for 72 hrs by serial dilution technique; format: functional; conditions: ATCC 36839, 72 h
# Summary of the method: (§3)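 MFC: material from 72 h malt broth microdilution wells was serially sub-cultured into fresh broth plates and incubated a further 72 h at 28 °C. Fungicidal concentration is taken from growth after sub-culture. Duplicate, repeated three times.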
# Talaromyces funiculosus [6] = test: Antifungal activity against Penicillium funiculosum ATCC 36839 after 72 hrs by serial dilution technique; format: functional; conditions: ATCC 36839, 72 h
# Summary of the method: (§4)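 Modified microdilution in 96-well plates. Fungi were kept on malt agar at 4 °C. Spores were washed off in sterile 0.85% saline with 0.1% Tween 80. Compounds were dissolved at 1 mg/ml in 5% DMSO with 0.1% Tween 80 and added to malt broth with inoculum. Plates were shaken at 160 rpm for 72 h at 28 °C. Duplicate, repeated three times.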
# Aspergillus fumigatus [7] = test: Antifungal activity against Aspergillus fumigatus isolated from human incubated for 72 hrs followed by serial sub-cultivation for 72 hrs by serial dilution technique; format: functional; summary of the method: as §3
# Aspergillus flavus [8] = test: Antifungal activity against Aspergillus flavus ATCC 9643 incubated for 72 hrs followed by serial sub-cultivation for 72 hrs by serial dilution technique; format: functional; conditions: ATCC 9643, 72 h; summary of the method: as §3
# Aspergillus ochraceus [9] = test: Antifungal activity against Aspergillus ochraceus ATCC 12066 after 72 hrs by serial dilution technique; format: functional; conditions: ATCC 12066, 72 h; summary of the method: as §4
# Trichoderma viride [10] = test: Ratio of bifonazole to compound for Trichoderma viride IAM 5061; format: functional
# Bacillus cereus [11] = test: Antibacterial activity against clinical isolate of Bacillus cereus incubated for 24 hrs followed by serial sub-cultivation for 24 hrs by microdilution; format: functional; summary of the method: as §1
# Listeria monocytogenes [12] = test: Antibacterial activity against Listeria monocytogenes NCTC 7973 incubated for 24 hrs followed by serial sub-cultivation for 24 hrs by microdilution; format: functional; conditions: NCTC 7973, 24 h; summary of the method: as §1
# Trichoderma viride [13] = test: Antifungal activity against Trichoderma viride IAM 5061 incubated for 72 hrs followed by serial sub-cultivation for 72 hrs by serial dilution technique; format: functional; conditions: IAM 5061, 72 h; summary of the method: as §3
# Aspergillus fumigatus [14] = test: Ratio of ketoconazole to compound for Aspergillus fumigatus isolated from human; format: functional
# Enterococcus faecalis [15] = test: Antibacterial activity against Enterococcus faecalis isolated from human after 24 hrs by microdilution method; format: functional; summary of the method: as §2
# Aspergillus ochraceus [16] = test: Ratio of ketoconazole to compound for Aspergillus ochraceus ATCC 12066; format: functional
# Penicillium ochrochloron [17] = test: Ratio of bifonazole to compound for Penicillium ochrochloron ATCC 9112; format: functional
# Candida albicans [18] = test: Ratio of ketoconazole to compound for Candida albicans isolated from human; format: functional
# Candida albicans [19] = test: Antifungal activity against Candida albicans isolated from human after 72 hrs by serial dilution technique; format: functional; summary of the method: as §4
# Aspergillus ochraceus [20] = test: Ratio of bifonazole to compound for Aspergillus ochraceus ATCC 12066; format: functional
# Bacillus cereus [21] = test: Antibacterial activity against clinical isolate of Bacillus cereus after 24 hrs by microdilution method; format: functional; summary of the method: as §2
# Micrococcus flavus [22] = test: Antibacterial activity against Micrococcus flavus ATCC 10240 after 24 hrs by microdilution method; format: functional; conditions: ATCC 10240, 24 h; summary of the method: as §2
# Aspergillus niger [23] = test: Antifungal activity against Aspergillus niger ATCC 6275 after 72 hrs by serial dilution technique; format: functional; conditions: ATCC 6275, 72 h; summary of the method: as §4
# Trichoderma viride [24] = test: Antifungal activity against Trichoderma viride IAM 5061 after 72 hrs by serial dilution technique; format: functional; conditions: IAM 5061, 72 h; summary of the method: as §4
# Staphylococcus aureus [25] = test: Antibacterial activity against Staphylococcus aureus ATCC 6538 incubated for 24 hrs followed by serial sub-cultivation for 24 hrs by microdilution method; format: functional; conditions: ATCC 6538, 24 h; summary of the method: as §1
# Talaromyces funiculosus [26] = test: Ratio of bifonazole to compound for Penicillium funiculosum ATCC 36839; format: functional
# Pseudomonas aeruginosa [27] = test: Antibacterial activity against Pseudomonas aeruginosa ATCC 27853 incubated for 24 hrs followed by serial sub-cultivation for 24 hrs by microdilution; format: functional; conditions: ATCC 27853, 24 h; summary of the method: as §1
# Staphylococcus aureus [28] = test: Antibacterial activity against Staphylococcus aureus ATCC 6538 after 24 hrs by microdilution method; format: functional; conditions: ATCC 6538, 24 h; summary of the method: as §2
# Listeria monocytogenes [29] = test: Antibacterial activity against Listeria monocytogenes NCTC 7973 after 24 hrs by microdilution method; format: functional; conditions: NCTC 7973, 24 h; summary of the method: as §2
# Salmonella typhimurium [30] = test: Antibacterial activity against Salmonella Typhimurium ATCC 13311 after 24 hrs by microdilution method; format: functional, Salmonella enterica subsp. enterica serovar Typhimurium; conditions: Salmonella enterica, ATCC 13311, 24 h; summary of the method: as §2
# Candida albicans [31] = test: Antifungal activity against Candida albicans isolated from human incubated for 72 hrs followed by serial sub-cultivation for 72 hrs by serial dilution technique; format: functional; summary of the method: as §3
# Aspergillus niger [32] = test: Ratio of bifonazole to compound for Aspergillus niger ATCC 6275; format: functional
# Pseudomonas aeruginosa [33] = test: Ratio of ampicillin MIC to compound MIC for Pseudomonas aeruginosa ATCC 27853; format: functional
# Aspergillus niger [34] = test: Antifungal activity against Aspergillus niger ATCC 6275 incubated for 72 hrs followed by serial sub-cultivation for 72 hrs by serial dilution technique; format: functional; conditions: ATCC 6275, 72 h; summary of the method: as §3
# Salmonella typhimurium [35] = test: Antibacterial activity against Salmonella Typhimurium ATCC 13311 incubated for 24 hrs followed by serial sub-cultivation for 24 hrs by microdilution; format: functional, Salmonella enterica subsp. enterica serovar Typhimurium; conditions: Salmonella enterica, ATCC 13311, 24 h; summary of the method: as §1
# Penicillium ochrochloron [36] = test: Antifungal activity against Penicillium ochrochloron ATCC 9112 after 72 hrs by serial dilution technique; format: functional; conditions: ATCC 9112, 72 h; summary of the method: as §4
# Escherichia coli [37] = test: Antibacterial activity against Escherichia coli ATCC 35210 incubated for 24 hrs followed by serial sub-cultivation for 24 hrs by microdilution; format: functional; conditions: ATCC 35210, 24 h; summary of the method: as §1
# Pseudomonas aeruginosa [38] = test: Antibacterial activity against Pseudomonas aeruginosa ATCC 27853 after 24 hrs by microdilution method; format: functional; conditions: ATCC 27853, 24 h; summary of the method: as §2
# Penicillium ochrochloron [39] = test: Antifungal activity against Penicillium ochrochloron ATCC 9112 incubated for 72 hrs followed by serial sub-cultivation for 72 hrs by serial dilution technique; format: functional; conditions: ATCC 9112, 72 h; summary of the method: as §3
# Aspergillus ochraceus [40] = test: Antifungal activity against Aspergillus ochraceus ATCC 12066 incubated for 72 hrs followed by serial sub-cultivation for 72 hrs by serial dilution technique; format: functional; conditions: ATCC 12066, 72 h; summary of the method: as §3
# Micrococcus flavus [41] = test: Antibacterial activity against Micrococcus flavus ATCC 10240 incubated for 24 hrs followed by serial sub-cultivation for 24 hrs by microdilution; format: functional; conditions: ATCC 10240, 24 h; summary of the method: as §1
# Aspergillus flavus [42] = test: Antifungal activity against Aspergillus flavus ATCC 9643 after 72 hrs by serial dilution technique; format: functional; conditions: ATCC 9643, 72 h; summary of the method: as §4
# Aspergillus ochraceus [43] = test: Antifungal activity against Aspergillus ochraceus after 72 hrs by serial dilution technique
smiles,measurement,setting,value
CCNc1nc(C)c(C(=O)/C=C/c2ccccc2OC)s1,Ratio,Penicillium ochrochloron [1],10
same,MBC,Enterococcus faecalis [2],82.8 µM
same,Ratio,Candida albicans [3],10
same,MIC,Escherichia coli [4],82.8 µM
same,MFC,Talaromyces funiculosus [5],66.2 µM
same,MIC,Talaromyces funiculosus [6],33.1 µM
same,MFC,Aspergillus fumigatus [7],66.2 µM
same,MFC,Aspergillus flavus [8],82.8 µM
same,MIC,Aspergillus ochraceus [9],66.2 µM
same,Ratio,Trichoderma viride [10],10
same,MBC,Bacillus cereus [11],82.8 µM
same,MBC,Listeria monocytogenes [12],116 µM
same,MFC,Trichoderma viride [13],66.2 µM
same,Ratio,Aspergillus fumigatus [14],10
same,MIC,Enterococcus faecalis [15],82.8 µM
same,Ratio,Aspergillus ochraceus [16],10
same,Ratio,Penicillium ochrochloron [17],10
same,Ratio,Candida albicans [18],10
same,MIC,Candida albicans [19],33.1 µM
same,Ratio,Aspergillus ochraceus [20],10
same,MIC,Bacillus cereus [21],66.2 µM
same,MIC,Micrococcus flavus [22],31.3 µM
same,MIC,Aspergillus niger [23],49.7 µM
same,MIC,Trichoderma viride [24],33.1 µM
same,MBC,Staphylococcus aureus [25],99.3 µM
same,Ratio,Talaromyces funiculosus [26],10
same,MBC,Pseudomonas aeruginosa [27],99.3 µM
same,MIC,Staphylococcus aureus [28],66.2 µM
same,MIC,Listeria monocytogenes [29],82.8 µM
same,MIC,Salmonella typhimurium [30],33.1 µM
same,MFC,Candida albicans [31],66.2 µM
same,Ratio,Aspergillus niger [32],10
same,Ratio,Pseudomonas aeruginosa [33],10
same,MFC,Aspergillus niger [34],66.2 µM
same,MBC,Salmonella typhimurium [35],82.8 µM
same,MIC,Penicillium ochrochloron [36],66.2 µM
same,MBC,Escherichia coli [37],82.8 µM
same,MIC,Pseudomonas aeruginosa [38],82.8 µM
same,MFC,Penicillium ochrochloron [39],82.8 µM
same,MFC,Aspergillus ochraceus [40],82.8 µM
same,MBC,Micrococcus flavus [41],82.8 µM
same,MIC,Aspergillus flavus [42],66.2 µM
same,MIC,Aspergillus ochraceus [43],49.7 µM
